{
  "source": "paper PMC11989202",
  "about": "(Molecular cancer research : MCR, 2025)",
  "key": {"DR5 [1]": {"test_system": "DR5", "test": "DR5 immunoblot, MDA-MB-468 cells", "format": "cell-based", "conditions": "MDA-MB-468, 24 h; for Effect on DDA-induced DR5 upregulation and oligomerization: with 2.5 μM dMtcyDTDO, 20 μM CEAPIN-A7, 10 μM KIRA-6, 10 μM AMG-44; for DR5 levels and disulfide bonding (electrophoretic mobility): non-reducing immunoblot, dFtcyDTDO 2.5 μM, Tunicamycin 500 ng/ml, PERKi alone"}, "DR5 [2]": {"test_system": "DR5", "test": "DR5 immunoblot with autophagy/lysosome inhibitors", "format": "cell-based", "conditions": "inhibitor alone, absence of DDA treatment, versus vehicle"}, "protein synthesis": {"test_system": "protein synthesis", "test": "Protein synthesis assay", "format": "cell-based", "conditions": "24 h pre-treatment, 2 h pulse"}, "MET [3]": {"test_system": "MET", "test": "MET/PCSK9 maturation", "format": "cell-based", "conditions": "HepG2, PERKi alone 1 μM, 24 h", "procedure,_shortened": "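HepG2 cells were grown in 10% FBS–DMEM at 37°C and 5% CO₂, then treated for 24 h. Cell lysates were run on immunoblots, under reducing conditions for MET.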"}, "MET [4]": {"test_system": "MET", "test": "MET/PCSK9 maturation", "format": "cell-based", "conditions": "MDA-MB-468, PERKi alone 1 μM, 24 h"}, "[5]": {"test_system": "MDA-MB-468 breast cancer cells", "test": "MTT cell viability assay, MDA-MB-468", "format": "cell-based", "conditions": "72 h", "procedure,_shortened": "(§1)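 Cells in 10% FBS–DMEM were seeded at 7,500 per well and kept 24 h at 37°C, then exposed to test compound for 72 h at 37°C. After medium removal they received 0.5 mg/ml MTT in PBS for 1 h at 37°C. Formazan was dissolved in DMSO and absorbance read at 570 and 690 nm. At least quadruplicate technical and three biological replicates were run.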"}, "WM793 melanoma cells": {"test_system": "WM793 melanoma cells", "test": "MTT cell viability assay, WM793", "format": "cell-based", "conditions": "72 h", "procedure,_shortened": "as §1"}, "DcR2": {"test_system": "DcR2", "test": "DcR2 immunoblot", "format": "cell-based", "conditions": "after dFtcyDTDO treatment"}, "DR5 [6]": {"test_system": "DR5", "test": "DR5 immunoblot, MCF10A cells", "format": "cell-based", "conditions": "non-transformed MCF10A, 2.5 μM, 24 h, reducing immunoblot"}, "DR5 [7]": {"test_system": "DR5", "test": "DR5 immunoblot, T47D cells", "format": "cell-based", "conditions": "2.5 μM, 24 h, reducing immunoblot"}, "DR5 [8]": {"test_system": "DR5", "test": "DR5 immunoblot, HaCaT keratinocytes", "format": "cell-based, human", "conditions": "2.5 μM, 24 h, reducing immunoblot"}, "012/LVM2/LR10 tumors": {"test_system": "012/LVM2/LR10 tumors", "test": "012/LVM2/LR10 xenograft tumor study, H&E tumor histology", "format": "in vivo", "conditions": "10 mg/kg dMtcyDTDO, 20 days, mice bearing 012/LVM2/LR10 tumors, versus vehicle"}, "[9]": {"test": "Metabolic stability in human liver microsomes", "conditions": "supplemented with NADPH (1 mM); substrate 10 μM; 1 mg/ml protein"}},
  "note": "Read-outs that look alike come from different tables or passages of the source.",
  "data": [
    {"molecule": "O=C(Nc1cnn(Cc2ccc(C(F)(F)F)cc2C(F)(F)F)c1)c1cc(-c2ccco2)on1", "note": "[CEAPIN-A7]", "values": [
      {"measurement": "Effect on DDA-induced DR5 upregulation and oligomerization", "setting": "DR5 [1]", "value": "without effect"}
    ]},
    {"molecule": "CO/C1=C\\C(C)=C\\[C@@H](C)[C@@H](O)[C@@H](C)C/C(C)=C/C=C/[C@H](OC)[C@@H]([C@@H](C)[C@@H](O)[C@H](C)[C@@]2(O)C[C@@H](O)[C@H](C)[C@@H](C(C)C)O2)OC1=O", "note": "[Bafilomycin A1]", "values": [
      {"measurement": "DR5 levels", "setting": "DR5 [2]", "value": "increased levels of monomeric and oligomeric DR5 isoforms"}
    ]},
    {"molecule": "Cn1cc(-c2ccc3c(c2)CCN3C(=O)Cc2cccc(C(F)(F)F)c2)c2c(N)ncnc21", "note": "[PERKi]", "values": [
      {"measurement": "Protein synthesis (3H-Leucine incorporation) in the presence of Tunicamycin", "setting": "protein synthesis", "value": "increased protein synthesis"},
      {"measurement": "Protein synthesis (3H-Leucine incorporation) in the presence of dFtcyDTDO", "setting": "protein synthesis", "value": "further decreased protein synthesis"},
      {"measurement": "DR5 levels and disulfide bonding (electrophoretic mobility)", "setting": "DR5 [1]", "value": "no discernable effect"},
      {"measurement": "MET or PCSK9 processing", "setting": "MET [3]", "value": "no effect on MET or PCSK9 processing"},
      {"measurement": "MET or PCSK9 processing", "setting": "MET [4]", "value": "no effect on MET or PCSK9 processing"},
      {"measurement": "Cell viability (MTT)", "setting": "[5]; PERKi alone", "value": "little effect on cell viability"},
      {"measurement": "Effect on dFtcyDTDO cytotoxicity (MTT)", "setting": "[5]; combination with dFtcyDTDO", "value": "strongly potentiated dFtcyDTDO cytotoxicity"},
      {"measurement": "Cell viability (MTT)", "setting": "WM793 melanoma cells; PERKi alone", "value": "little effect on cell viability"},
      {"measurement": "Effect on dFtcyDTDO cytotoxicity (MTT)", "setting": "WM793 melanoma cells; combination with dFtcyDTDO", "value": "strongly potentiated dFtcyDTDO cytotoxicity"}
    ]},
    {"molecule": "O=S1(=O)CC2CCCCC2CS1", "note": "(stereo not drawn) [tcyDTDO]", "values": [
      {"measurement": "t1/2 in human liver microsomes", "value": 11.9, "unit": "min"}
    ]},
    {"molecule": "O=S1(=O)CC2CC(F)C(F)CC2CS1", "note": "(stereo not drawn) [dFtcyDTDO]", "values": [
      {"measurement": "DcR2 levels", "setting": "DcR2", "value": "upregulation of DcR2"},
      {"measurement": "DR5 levels", "setting": "DR5 [6]", "value": "did not increase DR5 levels"},
      {"measurement": "DR5 levels and disulfide bonding (electrophoretic mobility)", "setting": "DR5 [1]", "value": "altered DR5 levels and disulfide bonding"},
      {"measurement": "DR5 levels", "setting": "DR5 [7]", "value": "increased DR5 levels"},
      {"measurement": "t1/2 in human liver microsomes", "value": "> 60", "unit": "min"},
      {"measurement": "DR5 levels", "setting": "DR5 [8]", "value": "did not increase DR5 levels"}
    ]},
    {"molecule": "CO[C@H]1C[C@@H]2CS(=O)(=O)SC[C@H]2C[C@@H]1OC", "note": "[dMtcyDTDO]", "values": [
      {"measurement": "Breast tumor tissue histology (H&E)", "setting": "012/LVM2/LR10 tumors", "value": "extensive death of tumor tissue"},
      {"measurement": "DR5 levels", "setting": "DR5 [6]", "value": "did not increase DR5 levels"},
      {"measurement": "t1/2 in human liver microsomes", "setting": "[9]", "value": 47.9, "unit": "min"},
      {"measurement": "DR5 levels", "setting": "DR5 [8]", "value": "did not increase DR5 levels"}
    ]},
    {"molecule": "CC(C)(C)c1nc(-c2ccc(NC(=O)Nc3cccc(C(F)(F)F)c3)c3ccccc23)c2c(N)nccn12", "note": "[KIRA-6]", "values": [
      {"measurement": "Effect on DDA-induced DR5 upregulation and oligomerization", "setting": "DR5 [1]", "value": "negated DR5 and TNFR1 upregulation by DDA treatment"}
    ]},
    {"molecule": "CC(C)(O)CNc1ncc(-c2ccnc(Nc3ccnc(Cl)c3)n2)c(CC2CC2)n1", "note": "[VPS34i]", "values": [
      {"measurement": "DR5 levels", "setting": "DR5 [2]", "value": "increased DR5 expression to a similar extent as Bafilomycin"}
    ]},
    {"molecule": "CCN(CC)CCCC(C)Nc1ccnc2cc(Cl)ccc12", "note": "(stereo not drawn) [Chloroquine]", "values": [
      {"measurement": "DR5 levels", "setting": "DR5 [2]", "value": "increased DR5 levels"}
    ]},
    {"molecule": "Cc1ccc2cc(-c3c(C)ccc(C(=O)c4c(-c5ccccc5)n(C)n(-c5ccccc5)c4=O)c3N)ccc2n1", "note": "[AMG44]", "values": [
      {"measurement": "Effect on DDA-induced DR5 upregulation and oligomerization", "setting": "DR5 [1]", "value": "potentiated DDA-induced DR5 upregulation and oligomerization"}
    ]},
    {"molecule": "Tunicamycin", "values": [
      {"measurement": "DR5 levels and disulfide bonding (electrophoretic mobility)", "setting": "DR5 [1]", "value": "increased DR5 levels without altering its mobility"}
    ]}
  ]
}
